Hits are enriched below; roughly 2.3% of the tested compounds scored in any of these assays.
TRPC4 block: blocks the mouse TRPC4 cation channel. Q9QUQ5. 300,000 tested, 0.39% active. HEK293 TRPC4beta/mu-opioid, DAMGO-evoked Fluo4 calcium flux; stronger effect = lower value. B-score at 10 µM;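 active means B-score over 3 SD under the library average, no early fluorescence shift, positive overall ratio signal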
Target sequence (Q9QUQ5 whole entry, looked up): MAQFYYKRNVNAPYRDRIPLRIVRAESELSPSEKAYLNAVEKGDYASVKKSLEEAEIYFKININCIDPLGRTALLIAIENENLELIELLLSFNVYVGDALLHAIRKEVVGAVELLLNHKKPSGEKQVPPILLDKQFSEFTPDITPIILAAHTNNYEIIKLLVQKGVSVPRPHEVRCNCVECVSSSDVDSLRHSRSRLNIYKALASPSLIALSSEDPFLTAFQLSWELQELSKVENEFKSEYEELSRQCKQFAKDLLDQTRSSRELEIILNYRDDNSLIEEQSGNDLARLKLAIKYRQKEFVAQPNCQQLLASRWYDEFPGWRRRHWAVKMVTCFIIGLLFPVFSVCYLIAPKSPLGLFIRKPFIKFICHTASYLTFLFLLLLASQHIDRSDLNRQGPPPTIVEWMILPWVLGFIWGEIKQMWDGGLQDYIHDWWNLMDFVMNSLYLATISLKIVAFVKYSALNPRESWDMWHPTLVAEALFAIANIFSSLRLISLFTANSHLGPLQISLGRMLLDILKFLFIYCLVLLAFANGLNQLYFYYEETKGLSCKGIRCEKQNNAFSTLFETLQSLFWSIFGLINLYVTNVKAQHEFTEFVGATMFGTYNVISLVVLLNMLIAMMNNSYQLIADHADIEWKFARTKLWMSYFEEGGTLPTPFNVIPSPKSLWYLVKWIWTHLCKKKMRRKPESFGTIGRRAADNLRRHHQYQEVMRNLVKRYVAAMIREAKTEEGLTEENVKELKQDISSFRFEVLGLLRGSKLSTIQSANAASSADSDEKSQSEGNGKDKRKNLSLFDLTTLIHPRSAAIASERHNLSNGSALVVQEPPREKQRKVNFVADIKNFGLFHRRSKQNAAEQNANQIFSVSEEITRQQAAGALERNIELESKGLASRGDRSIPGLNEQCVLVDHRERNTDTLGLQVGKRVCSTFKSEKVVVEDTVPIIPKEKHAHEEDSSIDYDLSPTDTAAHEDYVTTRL
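test system = HEK293 cells with stable TRPC4beta plus mu-opioid receptor expression | detection = Fluo4 Ca2+ flux fluorescence | read-out = integrated fluorescence ratio relative to baseline, converted to per-well B score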
TRPC6 inh: blocks the mouse TRPC6 cation channel | Q61143 | HEK293-TRPC6, membrane potential dye, ACh-evoked depolarization; stronger effect = lower value | 310,000 tested, 1.1% active | B-score at 10 µM;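 active means B-score under library mean minus 3 SD, initial fluorescence not abnormally high, positive integrated signal ratio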;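 further: B-score derived from integrated fluorescence ratio over the kinetic read; more negative B-score means stronger inhibition of depolarization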
TRPC6 activator: activates the mouse TRPC6 cation channel | Q61143 | HEK293-TRPC6 membrane potential dye fluorescence; stronger effect = higher value | B-score at 10 µM | 310,000 tested, 0.13% active | AID 2550;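 active means B-score of the integrated fluorescence ratio above library mean plus 3 SD, and starting fluorescence ratio within library mean plus 5 SD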;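 further: higher score means more depolarization so channel activation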
TRPC4 potent: allosterically enhances the mouse TRPC4 cation channel; 310,000 tested, 0.42% active; B-score at 10 µM; HEK293 TRPC4beta/mu-opioid, DAMGO EC20, Fluo-4 Ca2+ flux; stronger effect = higher value;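 active means B-score of calcium response area above 5 SD of library B-scores, with initial fluorescence ratio within 5 SD of library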;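 further: B-score of integrated fluorescence ratio over time as area under calcium response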
TRPC4 act: TRPC4 (mouse) channel activation. B-score at 10 µM. Q9QUQ5. HEK293 TRPC4beta/mu-opioid, Fluo4 calcium fluorescence; stronger effect = higher value. 310,000 tested, 0.49% active. AID 2237;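 active means B-score above 5 SD of library B-scores, and initial fluorescence ratio not above library mean plus 5 SD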;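 further: positive B-score marks a calcium rise read as TRPC4 activation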
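Assay system: HEK293 cells stably co-expressing mouse TRPC4beta and mu-opioid receptor / Timing: Fluo4 dye loading 45 min at room temperature, 110 s recording / Signal: Fluo4 calcium-sensitive dye fluorescence, kinetic, 1 Hz baseline / Read-out: integrated baseline-normalised fluorescence ratio, converted to per-well B score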
* marks the source's active call; other numbers are inactive results; i = inactive.

SMILES	TRPC4 block	TRPC6 inh	TRPC6 activator	TRPC4 potent	TRPC4 act
O=C(N/N=C/c1c(O)ccc2ccccc12)c1cccc(C(F)(F)F)c1	i	i	i	12*	i
Cc1n[nH]c(C)c1CCCCOc1ccccc1	-7*	i	i	i	i
Cc1ccc(C(=O)COC(=O)CN2C(=O)C3C4C=CC(C4)C3C2=O)cc1C (stereo not drawn)	i	i	i	i	i
CCCCn1c(=N)n(CC(O)COc2ccccc2)c2ccccc21 (stereo not drawn)	i	i	i	i	i
COc1ccc(C(CNC(=O)c2cccc(S(=O)(=O)NCc3ccccc3)c2)N(C)C)cc1 (stereo not drawn)	i	i	i	i	159*
CN(C)C(CNC(=O)/C=C/c1cccc(Cl)c1)c1ccccc1 (stereo not drawn)	i	i	i	i	199*
O=C(COC(=O)Cn1cnc2ccccc2c1=O)Nc1ccc(Cl)cc1	i	i	i	i	i
CCCCCCCCC[n+]1cccc2c3ccccc3ccc21	i	-5.7*	i	i	i
COC(=O)c1cc(C(=O)c2ccc(C(C)(C)C)cc2)c[nH]1	i	i	i	10*	i
CCC(=O)c1ccc(OCC(O)CNCCc2ccc(Cl)cc2)cc1 (stereo not drawn)	i	i	i	i	59*
COc1ccccc1CCNC(C)CCc1ccc(O)cc1 (stereo not drawn)	i	i	i	i	i
COc1cc(Br)cc(C2C3=C(CCCC3=O)N(c3ccc(F)cc3)C3=C2C(=O)CCC3)c1O	i	i	i	70*	i
O/N=C/c1cccc[n+]1CCCCCC[n+]1ccccc1/C=N/O	i	i	i	i	i
CSc1nc(SCCN(C)C)c2c3c(sc2n1)COC(C)(C)C3	i	i	i	i	i
CC1CCCCN1C(=S)NCCc1ccccc1 (stereo not drawn)	i	i	i	i	i
COC(=O)c1cccc(Oc2nc3c(c(=O)n(C)c(=O)n3C)n2Cc2ccc(C)cc2)c1	-6*	i	i	i	i
O=C(c1ccc(F)cc1)N1CCN(c2ccc([N+](=O)[O-])cc2-n2cccc2)CC1	i	i	i	24*	i
c1ccc(C2(CN3CCNC[C@H]3Cc3cccc4ccccc34)CC2)cc1	i	i	i	i	84*
COc1ccccc1C(=O)NNC(=S)NC(=O)c1ccco1	i	i	i	i	77*
COc1ccccc1C(=O)NNC1=C(C(=O)C(F)(F)F)CCC1	i	i	i	i	93*
Cc1cccc(-c2csc(N)c2C(=O)OC(C)C)c1	-6*	i	i	i	i
CC(C)Sc1nc2sc3c(c2c2nnc(SCC(=O)NCc4ccco4)n12)CCCC3	-7*	i	i	i	i
COc1ccc(C(=O)NCC2(N3CCCCC3)CCCCC2)cc1S(=O)(=O)N(C)C	i	i	i	i	i
Cc1onc(-c2ccccc2)c1C(=O)NNC(=S)NC(=O)c1ccc(Br)cc1	i	i	i	i	250*
CCCc1nc2ccccc2n1CCOc1ccccc1	-6*	i	i	i	i
SMILES	TRPC4 block	TRPC6 inh	TRPC6 activator	TRPC4 potent	TRPC4 act
CCOC(=O)C1CCN(Cc2nc3ccc([N+](=O)[O-])cc3c(=O)n2-c2ccc(OC)cc2OC)CC1	i	i	i	i	59*
O=C(c1cccc(C(F)(F)F)c1)C1CCCN(Cc2ccc(OCCO)cc2)C1 (stereo not drawn)	i	i	i	i	i
Cc1cc(C)n(-c2nc(NCCC(C)C)c3c4c(sc3n2)COC(C)(C)C4)n1	i	i	i	i	i
CC(C)(c1ccccc1)c1ccc(OCCCNCCO)cc1	-6*	i	i	i	i
CCN(CC)C(=O)C(=O)Nc1ccc(OCc2ccccc2)cc1	i	i	i	i	i
COc1cccc2cc(C(=O)OCc3ccccc3)c(=O)oc12	i	i	i	i	i
CCOC(=O)C(C)c1n[nH]c(=O)c2ccccc12 (stereo not drawn)	i	i	i	13*	i
COc1ccc2c(c1OC)C(=O)N(c1nc(SC)n[nH]1)C2=O	i	i	i	i	i
Cc1cc(SCC#N)nc2ccccc12	-6*	i	i	i	i
CCN1CCN(c2ccc(S(=O)(=O)N3CCCCC3)cc2NC(=O)c2cccc(C)c2)CC1	i	i	i	i	i
Cc1nc(C(C)NC(=O)CCc2nnc(-c3ccsc3)o2)cs1 (stereo not drawn)	i	i	i	i	i
Cc1ccc(C)c(-n2cc(CNCCCn3cccn3)c(-c3ccccc3)n2)c1	i	i	i	i	205*
Cc1ccc(-c2nc3ncccn3c2NC2CCCC2)o1	i	i	i	i	i
c1ccc(C2c3[nH]c4ccccc4c3CCN2Cc2cccn2-c2ccccn2)nc1 (stereo not drawn)	i	i	i	i	i
CCN(CC)C(=O)N1c2ccccc2C=Cc2ccccc21	i	i	i	i	i
Cc1cc(C)cc(NC(=O)C2C3C=CC4(O3)C2C(=O)N(CCN2CCCCC2)C4C(=O)NC2CCCCC2)c1 (stereo not drawn)	i	i	i	i	i
CSCCNC(=O)c1ccc(OC2CCN(CCc3ccccc3)CC2)cc1	-6*	i	i	i	i
Cc1cc([N+](=O)[O-])nn1CCC(=O)Nc1nccs1	i	i	i	i	i
CCOC(=O)C1CCCN(C(=O)CCn2nnnc2CN2CCOCC2)C1 (stereo not drawn)	i	i	i	10*	i
CCc1c(C)c(C#N)c2nc3ccccc3n2c1Cl	i	i	i	i	i
O=[N+]([O-])c1ccc(N2CCN(CCO)CC2)c2ncccc12	i	i	i	21*	56*
COC(=O)c1ccc(NC(=O)CCN2CCN(Cc3ccccc3)CC2)cc1	i	i	i	27*	i
CCOc1cc(/C=C2/C(=O)ON=C2C)cc(Br)c1O	i	i	i	i	i

Screening data: PubChem BioAssay, Johns Hopkins Ion Channel Center
